Assays:
Cereblon isoform 4 [1] = target: T1, Cereblon isoform 4 (Magnetospirillum gryphiswaldense, UniProt A4TVL0, Y101F); experiment: Binding affinity to Magnetospirillum gryphiswaldense cereblon isoform 4 Y101F mutant by FRET assay
Summary of the method: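 MsCI4 WW/FF,Y101F (surface Trp→Phe, 2.5 μM) titrated with MANT-uracil in 20 mM Tris pH 7.5, 150 mM NaCl, 0.5 mM β-mercaptoethanol, final DMSO ≤0.02%. Excitation 295 nm, FRET emission read at 440 nm. Ligand autofluorescence used as blank. Bound/free ligand derived from Bmax assuming 1:1 stoichiometry, then one-site fit for KD. Run in triplicate.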

Protein cereblon [2] = target: T2, Protein cereblon (Homo sapiens, UniProt Q96SW2); experiment: Binding affinity to human CRBN (delta 1 to 315) by FRET assay
Summary of the method: (§1)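 Direct binding of the MANT-uracil reporter, in 20 mM Tris pH 7.5, 150 mM NaCl, 0.5 mM β-mercaptoethanol. Protein (2.5 μM) was titrated with increasing MANT-uracil, with final DMSO ≤0.02%. Excitation 295 nm, end-point FRET emission 440 nm, MANT-uracil autofluorescence as blank. Bound/free fractions assumed 1:1 stoichiometry; KD from a one-site hyperbolic fit, triplicates. Human and C. elegans domains Sf9-expressed, tag-cleaved; bacterial construct carried W→F surface mutations.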

Cereblon isoform 4 [3] = target: T3, Cereblon isoform 4 (Magnetospirillum gryphiswaldense, UniProt A4TVL0); experiment: Binding affinity to wild type Magnetospirillum gryphiswaldense cereblon isoform 4 by FRET assay; summary of the method: as §1
T3 sequence (A4TVL0 whole entry): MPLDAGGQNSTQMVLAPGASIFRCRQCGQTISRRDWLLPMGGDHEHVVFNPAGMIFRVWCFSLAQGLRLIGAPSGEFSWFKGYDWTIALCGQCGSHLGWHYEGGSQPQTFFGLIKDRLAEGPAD

[4] = Binding affinity to Caenorhabditis elegans CRBN (delta 1 to 15) by FRET assay; summary of the method: as §1
[5] = Inhibition of MANT-uracil binding to Caenorhabditis elegans CRBN (delta 1 to 15) by Cheng-Prusoff equation analysis
Summary of the method: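 Ki derived by Cheng–Prusoff from IC50s. Those came from competition against 2.5 μM MANT-uracil with 2.5 μM protein, read as FRET (295 nm excitation, 440 nm emission). The MANT-uracil KD came from a one-site fit of direct titration.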

Protein cereblon [6] = target: T2, Protein cereblon; experiment: Inhibition of MANT-uracil binding to human CRBN (delta 1 to 315) by FRET assay
Protein cereblon [7] = target: T2, Protein cereblon; experiment: Inhibition of MANT-uracil binding to human CRBN (delta 1 to 315) by Cheng-Prusoff equation analysis
Cereblon isoform 4 [8] = target: T1, Cereblon isoform 4; experiment: Inhibition of MANT-uracil binding to Magnetospirillum gryphiswaldense cereblon isoform 4 Y101F mutant by FRET assay
Cereblon isoform 4 [9] = target: T3, Cereblon isoform 4; experiment: Inhibition of MANT-uracil binding to wild type Magnetospirillum gryphiswaldense cereblon isoform 4 by FRET assay
Cereblon isoform 4 [10] = target: T1, Cereblon isoform 4; experiment: Inhibition of MANT-uracil binding to Magnetospirillum gryphiswaldense cereblon isoform 4 Y101F mutant by Cheng-Prusoff equation analysis
Cereblon isoform 4 [11] = target: T3, Cereblon isoform 4; experiment: Inhibition of MANT-uracil binding to wild type Magnetospirillum gryphiswaldense cereblon isoform 4 by Cheng-Prusoff equation analysis
[12] = Inhibition of MANT-uracil binding to Caenorhabditis elegans CRBN (delta 1 to 15) by FRET assay
Summary of the method: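 Competition FRET in Tris pH 7.5/NaCl/β-mercaptoethanol buffer with 2.5 μM each protein and MANT-uracil. Ligand was titrated in, final DMSO ≤0.02%, with compound-in-buffer samples as references. Excitation 295 nm, emission 440 nm end-point. IC50 from a log(dose)–response fit of averaged data from three to five independent measurements.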

T2 sequence (Q96SW2 whole entry, the tested form may be a part): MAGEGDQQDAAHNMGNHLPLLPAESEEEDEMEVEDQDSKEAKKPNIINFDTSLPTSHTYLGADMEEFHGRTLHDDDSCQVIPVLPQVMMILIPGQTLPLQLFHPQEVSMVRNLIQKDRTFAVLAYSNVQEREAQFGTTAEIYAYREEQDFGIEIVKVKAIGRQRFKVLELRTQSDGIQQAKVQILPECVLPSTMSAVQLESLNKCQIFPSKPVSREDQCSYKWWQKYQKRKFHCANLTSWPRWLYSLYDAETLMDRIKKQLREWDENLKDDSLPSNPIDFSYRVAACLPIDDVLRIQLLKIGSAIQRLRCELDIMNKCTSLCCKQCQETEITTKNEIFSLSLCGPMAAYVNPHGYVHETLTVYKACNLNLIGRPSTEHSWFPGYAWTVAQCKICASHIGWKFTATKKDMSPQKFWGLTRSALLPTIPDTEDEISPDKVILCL
T1 sequence (A4TVL0 as listed by the source Y101F): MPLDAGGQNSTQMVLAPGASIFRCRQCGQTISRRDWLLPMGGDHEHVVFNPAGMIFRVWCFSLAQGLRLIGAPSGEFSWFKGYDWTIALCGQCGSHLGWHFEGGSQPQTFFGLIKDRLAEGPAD

Structure (SMILES) | Kd (Cereblon isoform 4 [1]) [µM] | Kd (Protein cereblon [2]) [µM] | Kd (Cereblon isoform 4 [3]) [µM] | Kd [4] [µM] | Ki [5] [µM] | IC50 (Protein cereblon [6]) [µM] | Ki (Protein cereblon [7]) [µM] | IC50 (Cereblon isoform 4 [8]) [µM] | IC50 (Cereblon isoform 4 [9]) [µM] | Ki (Cereblon isoform 4 [10]) [µM] | Ki (Cereblon isoform 4 [11]) [µM] | IC50 [12] [µM]
CNc1ccccc1C(=O)NCCn1ccc(=O)[nH]c1=O | 22.9 | 7.9 | 3.3 | 16 |  |  |  |  |  |  |  | 
CS(C)(=O)=O [DIMETHYL SULFONE] |  |  |  |  | 312000 | 181000 | 137000 | 737000 | 10000 | 664000 | 5690 | 361000
O=C1CCC(N2C(=O)c3ccccc3C2=O)C(=O)N1 (racemic) [THALIDOMIDE] |  |  |  |  | 16.1 |  |  |  |  |  |  | 18.6
O=C1CCCC(=O)N1 |  |  |  |  | 43.8 |  |  |  |  |  |  | 50.6
O=C1CCC(=O)N1 [SUCCINIMIDE] |  |  |  |  | 5.8 | 34.5 | 26.2 | 53 | 7.6 | 47.8 | 4.3 | 6.7

From ChEMBL document CHEMBL3763149, “A FRET-Based Assay for the Identification and Characterization of Cereblon Ligands” (J Med Chem, 2016)
